Values belong to the molecule of their own block, whether it stands above or below them.
Columns and labels:
[1] = system: FLT3‐ITD; details: cited from earlier work
[2] = Population PK model of sorafenib and its N‐oxide metabolite in patients with AML; format: in vivo, human
[3] = target: CYP3A4 (Homo sapiens, UniProt P08684); format: in vivo; details: patients with AML
[4] = cited from earlier work
[5] = system: ERK; test: Exposure‐response; format: cell-based, human; details: for Imax,ERK, maximum inhibitory effect on ERK activity: as fraction
How it was run: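 Ex vivo ERK activity in FLT3‑ITD TF‑1 cells was read by Western blot as percent of each patient's baseline (100%). An inhibitory Emax model versus metabolite‑adjusted concentration was fitted sequentially to the PK model by FOCE‑I, with Imax estimated.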

[6] = target: T1, FLT3‐ITD (Homo sapiens, UniProt P36888); test: Exposure‐response; format: cell-based; details: doses given in this study (400 or 600 mg b.i.d.)
T1 sequence (P36888 27-993): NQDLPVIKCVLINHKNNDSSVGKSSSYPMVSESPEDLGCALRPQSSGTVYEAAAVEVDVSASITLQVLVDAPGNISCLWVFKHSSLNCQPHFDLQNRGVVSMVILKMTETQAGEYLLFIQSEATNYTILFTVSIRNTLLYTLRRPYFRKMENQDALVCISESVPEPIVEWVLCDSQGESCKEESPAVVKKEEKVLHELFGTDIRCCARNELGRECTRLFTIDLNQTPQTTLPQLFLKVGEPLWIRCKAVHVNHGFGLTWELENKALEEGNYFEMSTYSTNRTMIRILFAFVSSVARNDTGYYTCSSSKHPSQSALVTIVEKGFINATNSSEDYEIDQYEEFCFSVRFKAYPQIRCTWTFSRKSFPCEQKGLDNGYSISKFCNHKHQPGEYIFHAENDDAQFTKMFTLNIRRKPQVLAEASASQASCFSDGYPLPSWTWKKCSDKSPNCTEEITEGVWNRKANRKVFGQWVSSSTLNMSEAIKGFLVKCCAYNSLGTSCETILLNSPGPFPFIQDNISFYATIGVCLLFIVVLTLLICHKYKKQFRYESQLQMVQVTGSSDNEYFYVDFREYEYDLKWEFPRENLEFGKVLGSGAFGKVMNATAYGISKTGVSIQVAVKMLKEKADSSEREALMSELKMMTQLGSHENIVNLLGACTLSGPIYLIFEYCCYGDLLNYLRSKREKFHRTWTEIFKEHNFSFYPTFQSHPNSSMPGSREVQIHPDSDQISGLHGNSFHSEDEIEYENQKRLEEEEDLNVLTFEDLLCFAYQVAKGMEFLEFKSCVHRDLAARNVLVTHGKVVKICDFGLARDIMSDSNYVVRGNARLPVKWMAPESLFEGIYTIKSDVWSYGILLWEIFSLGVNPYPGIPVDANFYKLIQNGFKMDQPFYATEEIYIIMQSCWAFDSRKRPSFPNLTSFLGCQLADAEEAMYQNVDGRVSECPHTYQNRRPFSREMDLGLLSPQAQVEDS

[7] = cited from earlier work; remark: listed apart in the source
[8] = FOCE‐I estimate, typical value at 80 kg

Chain of CYP3A4 (P08684 whole entry): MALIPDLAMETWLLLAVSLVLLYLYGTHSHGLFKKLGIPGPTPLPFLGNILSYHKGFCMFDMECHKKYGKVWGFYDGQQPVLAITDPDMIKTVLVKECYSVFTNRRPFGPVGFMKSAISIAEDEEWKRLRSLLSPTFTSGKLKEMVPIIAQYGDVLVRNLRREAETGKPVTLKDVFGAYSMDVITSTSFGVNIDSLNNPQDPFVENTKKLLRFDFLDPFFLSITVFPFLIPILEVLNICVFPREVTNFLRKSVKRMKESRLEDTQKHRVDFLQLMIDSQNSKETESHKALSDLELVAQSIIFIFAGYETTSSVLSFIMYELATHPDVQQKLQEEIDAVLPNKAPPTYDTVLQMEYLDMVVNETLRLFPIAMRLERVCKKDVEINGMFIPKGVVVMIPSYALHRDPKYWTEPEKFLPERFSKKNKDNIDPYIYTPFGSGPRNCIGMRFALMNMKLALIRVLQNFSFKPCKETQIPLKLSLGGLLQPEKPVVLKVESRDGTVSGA

CLm, clearance of the N‐oxide metabolite [2, 8]: 116 L/h
V7, apparent volume of distribution (compartment A7) of the N‐oxide metabolite [2, 8]: 89.80 L
CLm, clearance of the N‐oxide metabolite ([2]; median of 1,000 bootstraps): 123 L/h
V7, apparent volume of distribution (compartment A7) of the N‐oxide metabolite ([2]; median of 1,000 bootstraps): 94.50 L
SMILES: CNC(=O)c1cc(Oc2ccc(NC(=O)Nc3ccc(Cl)c(C(F)(F)F)c3)cc2)cc[n+]1[O-] [sorafenib N‐oxide]
fold more potent than the parent drug, FLT3‐ITD potency ([1]; in vitro study, N‐oxide vs sorafenib): 14.59 fold

change in sorafenib exposure in the presence of the inhibitor [3]: no change
SMILES: C[C@@H](c1ncncc1F)[C@](O)(Cn1cncn1)c1ccc(F)cc1F [voriconazole]

K64, release rate constant from gallbladder back to the gastrointestinal track ([2]; FOCE‐I estimate): 0.173 h⁻¹
TENT, time controller of enterohepatic recirculation (time after dose) ([2]; FOCE‐I estimate): 5.48 h
fENT, fraction of sorafenib that goes through enterohepatic circulation ([2]; FOCE‐I estimate): 50.20%
Ka, absorption rate constant ([2]; FOCE‐I estimate, patients with AML, oral): 3.75 h⁻¹
clearance ([2]; human, plasma, oral, CL, total clearance, median of 1,000 bootstraps): 237 mL/min
fraction unbound ([2]; human, plasma, oral, fu, %fraction of unbound sorafenib, FOCE‐I estimate): 0.0181
K64, release rate constant from gallbladder back to the gastrointestinal track ([2]; median of 1,000 bootstraps): 0.17 h⁻¹
Ka, absorption rate constant ([2]; median of 1,000 bootstraps): 3.78 h⁻¹
TENT, time controller of enterohepatic recirculation (time after dose) ([2]; median of 1,000 bootstraps): 5.47 h
fENT, fraction of sorafenib that goes through enterohepatic circulation ([2]; median of 1,000 bootstraps): 50.20%
concentration dependence of plasma protein binding ([2]; within the observed concentration range): concentration independent
extent of FLT3‐ITD activity inhibition [6]: fully inhibited
SMILES: CNC(=O)c1cc(Oc2ccc(NC(=O)Nc3ccc(Cl)c(C(F)(F)F)c3)cc2)ccn1 [sorafenib]
in vitro FLT3‐ITD inhibitory activity compared with midostaurin [1]: fourfold higher
dose above which saturable absorption occurs [4]: over 400 mg
time to steady‐state [4]: ≤ 7 days
Imax,ERK, maximum inhibitory effect on ERK activity ([5]; FOCE‐I estimate): 0.84
extent of ERK activity inhibition ([5]; doses given in this study (400 or 600 mg b.i.d.)): could not be completely inhibited
Imax,ERK, maximum inhibitory effect on ERK activity ([5]; median of 1,000 bootstraps): 0.82
dose‐limiting toxicity rate ([7]; 400 mg b.i.d. regimen, 2/9 patients, original clinical trial ref 9): ~20%
proportion of patients with AML able to adhere to dosing ([7]; continuous 400 mg b.i.d.): 18%

Source: publication PMC6039208 (Clinical and Translational Science, 2018)
